The results in this text go back to ChEMBL document CHEMBL4622936, “Discovery of the potent non-steroidal glucocorticoid receptor modulator BAY 1003803 as clinical candidate” (Bioorg Med Chem Lett, 2020).

The structures appear in SMILES notation. pEC50, pIC50: −log10 of the molar value.

The test system of data set [1] is THP-1. The data set can be described thus: Immunomodulatory activity in human THP1 cells assessed as reduction in LPS-induced IL-8 production. It counts as functional, cell-based. The gist of the method:
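Human promyeloid THP-1 cells were stimulated with lipopolysaccharide to induce IL-8 synthesis, and inhibition of IL-8 production by the test compound was measured.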

The test system of the next data set is HeLa. The data set can be described thus: Inhibition of collagenase (unknown origin) transfected in human HeLa cells by luciferase reporter gene assay relative to control. It counts as cell-based. (In general: In a reporter assay the amount or activity of a reporter protein is the signal.)
The test system of data set [2] is THP-1. The data set can be described thus: Immunomodulatory activity in human THP1 cells assessed as reduction in LPS-induced IL-8 production relative to control. It is filed as functional.
Data set [3] can be described thus: Lipophilicity, logP of compound. It is filed as physicochemical. The settings on record: octanol/water.
The nature of data set [4]: Inhibition of collagenase (unknown origin) transfected in human HeLa cells by luciferase reporter gene assay. It counts as cell-based.
Data set [5] in a line: Mutagenicity in Salmonella typhimurium by Ames test. It is filed as toxicity. The following applies: salmonella enterica subsp. enterica serovar typhimurium. A general note: In the Ames test, an excess of revertant colonies over the control signals mutagenicity.
Data set [6] deals with PBMC. The data set can be described thus: Inhibition of PHA-induced IL2 release in human PBMC cells relative to control. It counts as functional.
Data set [7] has as its system PBMC. The data set can be described thus: Inhibition of PHA-induced IL4 release in human PBMC cells relative to control. It is filed as functional.
Data set [8] concerns PBMC. The data set can be described thus: Inhibition of LPS-induced IL12p40 release in human PBMC cells relative to control. It counts as functional.
For data set [9], the system named is PBMC. The data set can be described thus: Inhibition of PHA-induced IL4 release in human PBMC cells. It counts as functional, cell-based. Summed up: (§1)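 Primary human peripheral blood mononuclear cells were stimulated with LPS (IL-12p40, TNFα) or PHA (IFNγ, IL-2, IL-4). Cytokine release was measured with test compound, and clobetasol and dexamethasone were run in parallel as reference glucocorticoids.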

Data set [10] relates to PBMC. The data set can be described thus: Inhibition of PHA-induced IFNgamma release in human PBMC cells relative to control. It is filed as functional.
In data set [11] the test system is PBMC. The data set can be described thus: Inhibition of PHA-induced IL2 release in human PBMC cells. It is filed as functional, cell-based. The gist of the method:
as §1

For data set [12], the system named is PBMC. The data set can be described thus: Inhibition of LPS-induced TNFalpha release in human PBMC cells. It is filed as functional, cell-based. The gist of the method:
as §1

Data set [13] concerns PBMC. The data set can be described thus: Inhibition of LPS-induced TNFalpha release in human PBMC cells relative to control. It counts as functional.
Data set [14] relates to PBMC. The data set can be described thus: Inhibition of LPS-induced IL12p40 release in human PBMC cells. It is filed as functional, cell-based. The gist of the method: as §1
Data set [15] has as its system PBMC. The data set can be described thus: Inhibition of PHA-induced IFNgamma release in human PBMC cells. It is filed as functional, cell-based. The gist of the method:
as §1

As a reminder, the pIC50 is the IC50 on a negative log10 scale, so that one unit is a factor of ten. The Emax is the size of the effect at its maximum, as opposed to the concentration needed. For orientation: logP means a log measure of how a compound divides between an organic and an aqueous phase. Read a low logP as lower lipophilicity. As usually defined, the pEC50 is −log10 of the EC50, conventionally taken in molar units. Higher therefore signals a small EC50.

For the compound `CCSC[C@@](O)([C@@H](Nc1cccc2nc(C)ccc12)c1ccc(OC)c(F)c1)C(F)(F)F`, in the data set with THP-1 [1], the pIC50 was 8.30. The Emax with HeLa was found to be 77%; in the data set with THP-1 [2], 82%. For the same compound, the logP in data set [3] came to 4.1. The negative logarithm of the EC50 (pEC50) in [4] is 8.20.
With `Nc1cccc2c(=O)[nH]ccc12`, the Activity entry in data set [5] was “Toxic”.
Turning to `CCSC[C@@](O)([C@@H](Nc1cccc2nc(C)ccc12)c1ccc(F)cc1OC)C(F)(F)F`, the pIC50 in the data set with THP-1 [1] was 8.30. For the same compound, the Emax in the data set with HeLa was found to be 72%; in the data set on THP-1 [2], 78%. Besides, the log partition coefficient (logP) in [3] was 4.4. In addition, the pEC50 in data set [4] was 8.00.
Turning to `Nc1ccc(F)c2[nH]c(=O)ccc12`, in [5], the Activity entry is recorded as “Toxic”.
Turning to `CCSC[C@@](O)([C@@H](Nc1cccc2nc(C)ccc12)c1ccc(C)cc1)C(F)(F)F`, the pIC50 in the data set on THP-1 [1] was 8.60. Moreover, the maximum response (Emax) with HeLa came out at 66%; in the data set with THP-1 [2] it was 87%. Also, the logP in [3] was 4.8. In data set [4], this compound had a pEC50 of 7.90.
As for `CCSC[C@@](O)([C@@H](Nc1cccc2nc(C)ccc12)c1ccc(OC)cc1F)C(F)(F)F`, the pIC50 in the data set with THP-1 [1] is 8.30. In addition, the figures for the Emax with HeLa and in the data set on THP-1 [2] were 63% and 85%, respectively. This compound also came in with a logP in data set [3] of 4.4. For the same compound, the pEC50 in data set [4] is 8.30.
As for `CCSC[C@@](O)([C@@H](Nc1cccc2nc(C)ccc12)c1cccc(F)c1OC)C(F)(F)F`, in the data set on THP-1 [1], the pIC50 was 8.70. Also, the Emax was determined as 47% in the data set with HeLa and 69% in the data set with THP-1 [2]. In data set [3], this compound yielded a logP of 4.6. This compound had a pEC50 in data set [4] of 8.00.
`CCSC[C@@](O)([C@@H](Nc1cccc2nc(C)ccc12)c1ccc(Cl)c(F)c1OC)C(F)(F)F`: in the data set with THP-1 [1], the pIC50 was 8.80. The maximal effect (Emax) in the data set with HeLa was 66%; with THP-1 [2], 82%. The same compound came in with a logP in [3] of 5.3. The compound further had a pEC50 in [4] of 8.90.
Taken in the same sequence, the figures for `COc1ccc([C@H](Nc2cc(F)cc3[nH]c(=O)ccc23)[C@](O)(CN(C)C)C(F)(F)F)c(Cl)c1F` were 8.10, 62%, 109%, 4.4 and 8.40.
Turning to `CCOC[C@@](O)([C@@H](Nc1cc(F)cc2[nH]c(=O)ccc12)c1ccc(OC)c(F)c1Cl)C(F)(F)F`, the pIC50 in the data set with THP-1 [1] was 9.10. Moreover, the Emax was 91% with HeLa and 99% with THP-1 [2]. The compound also registered a logP in data set [3] of 3.8. Besides, in [4], the pEC50 is 8.80.
For the compound `Nc1cc(F)cc2[nH]c(=O)ccc12`, the Activity result in data set [5] is “Non-Toxic”.
With `COC[C@@](O)([C@@H](Nc1cccc2nc(C)ccc12)c1ccc(OC)c(F)c1Cl)C(F)(F)F`, the pIC50 with THP-1 [1] is 9.70. The values for the Emax with HeLa and with THP-1 [2] were 80% and 97%, respectively. Besides, the logP in data set [3] turned out to be 3.8. The compound further gave a pEC50 in data set [4] of 8.80.
For `C[C@@H]1C[C@H]2[C@@H]3CCC4=CC(=O)C=C[C@]4(C)[C@@]3(F)[C@@H](O)C[C@]2(C)[C@@]1(O)C(=O)CO` [DEXAMETHASONE], the pIC50 in the data set on THP-1 [1] was 8.60; in the data set with PBMC [9], 8.64; in the data set on PBMC [11] it was 8.34; in the data set on PBMC [12], 8.19; in the data set with PBMC [14] it was 8.37; in the data set on PBMC [15], 8.42. The Efficacy in the data set with PBMC [6], with PBMC [7], in the data set on PBMC [8], in the data set with PBMC [10] and in the data set with PBMC [13] was 100% in each case. For the same compound, the Emax with HeLa and in the data set on THP-1 [2] was 100% in each case. In addition, the pEC50 in data set [4] was 8.10.
Consider `CCSC[C@@](O)([C@@H](Nc1cc(F)cc2[nH]c(=O)ccc12)c1ccc(OC)c(F)c1Cl)C(F)(F)F`, for which, in the data set with THP-1 [1], the pIC50 is 8.80. The Emax in the data set with HeLa was found to be 92%; in the data set with THP-1 [2] it was 93%. The compound further registered a logP in data set [3] of 4.3. This compound also gave a pEC50 in data set [4] of 8.50.
In the case of `COc1ccc([C@H](Nc2cccc3nc(C)ccc23)[C@](O)(CC#N)C(F)(F)F)c(Cl)c1F`, in the data set with THP-1 [1], the pIC50 is 8.90. Also, the Emax with HeLa was 80%; with THP-1 [2] it was 83%. Further, in data set [3], the logP came out at 3.4. In data set [4], this compound had a pEC50 of 8.80.
On the same counts, the results for `CCSC[C@@](O)([C@@H](Nc1cccc2nc(C)ccc12)c1ccc(OC)cc1)C(F)(F)F` are 8.20, 70%, 86%, 4.2 and 8.00.
Regarding `C[C@H]1C[C@H]2[C@@H]3CCC4=CC(=O)C=C[C@]4(C)[C@@]3(F)[C@@H](O)C[C@]2(C)[C@@]1(O)C(=O)CCl` [CLOBETASOL], the Efficacy worked out at 97% in the data set with PBMC [6]; 99% with PBMC [7]; 98% with PBMC [8]; 101% with PBMC [10]; 102% in the data set with PBMC [13]. Further, the pIC50 was 10.15 in the data set on PBMC [9]; 9.85 with PBMC [11]; 9.64 with PBMC [12]; 9.85 in the data set on PBMC [14]; 9.80 in the data set on PBMC [15].
For `CC[C@H]1c2c(cc(F)c(F)c2O)[C@H](Nc2cccc3[nH]c(=O)ccc23)[C@@](O)(C(F)(F)F)C1OC` (stereo partly drawn), in the data set on THP-1 [1], the pIC50 is 8.20. Besides, the Emax stood at 29% with HeLa and 78% with THP-1 [2]. Moreover, the logP in data set [3] stood at 3.1. Besides, the pEC50 in data set [4] was 8.00.
Turning to `COc1ccc([C@H](Nc2cc(F)cc3[nH]c(=O)ccc23)[C@](O)(CSC)C(F)(F)F)c(Cl)c1F`, the negative-log IC50 (pIC50) in the data set with THP-1 [1] is 10.00. The Emax came to 94% with HeLa and 100% with THP-1 [2]. The same compound registered a logP in data set [3] of 3.9. Further, the negative logarithm of the EC50 (pEC50) in data set [4] is 9.40.
Taken in the same sequence, the figures for `CCSC[C@@](O)([C@@H](Nc1cccc2nc(C)ccc12)c1ccc(Cl)c(F)c1O)C(F)(F)F` were 7.70, 102%, 107%, 3.4 and 7.60.
On the same counts, the results for `COc1ccc([C@H](Nc2cccc3nc(C)ccc23)[C@](O)(CSC)C(F)(F)F)c(Cl)c1F` are 9.90, 89%, 98%, 4.5 and 9.60.
On the same counts, the results for `CCSC[C@@](O)([C@@H](Nc1cccc2nc(C)ccc12)c1ccc(OC)c(F)c1Cl)C(F)(F)F` are 9.80, 87%, 91%, 4.9 and 9.20.
As to `Nc1c(F)ccc2[nH]c(=O)ccc12`, the Activity entry in [5] is reported as “Toxic”.
For the compound `COc1ccc([C@H](Nc2cccc3nc(C)ccc23)[C@](O)(CN(C)C)C(F)(F)F)c(Cl)c1F`, in the data set with THP-1 [1], the pIC50 is 8.30. Also, the Emax with HeLa was 66%; in the data set with THP-1 [2] it was 77%. Besides, the logP in data set [3] was 5.3. Moreover, in data set [4], the pEC50 is 7.40.
